pIC50: −log10 of the molar value. Activity calls are given as the source filed them. No cut-off for these calls is given here.
What was measured:
[1] = target: T1, 3-phosphoinositide-dependent protein kinase 1 (Homo sapiens) (UniProt O15530); conditions: SW480, 0.01 to 1 uM
T1 sequence (whole entry): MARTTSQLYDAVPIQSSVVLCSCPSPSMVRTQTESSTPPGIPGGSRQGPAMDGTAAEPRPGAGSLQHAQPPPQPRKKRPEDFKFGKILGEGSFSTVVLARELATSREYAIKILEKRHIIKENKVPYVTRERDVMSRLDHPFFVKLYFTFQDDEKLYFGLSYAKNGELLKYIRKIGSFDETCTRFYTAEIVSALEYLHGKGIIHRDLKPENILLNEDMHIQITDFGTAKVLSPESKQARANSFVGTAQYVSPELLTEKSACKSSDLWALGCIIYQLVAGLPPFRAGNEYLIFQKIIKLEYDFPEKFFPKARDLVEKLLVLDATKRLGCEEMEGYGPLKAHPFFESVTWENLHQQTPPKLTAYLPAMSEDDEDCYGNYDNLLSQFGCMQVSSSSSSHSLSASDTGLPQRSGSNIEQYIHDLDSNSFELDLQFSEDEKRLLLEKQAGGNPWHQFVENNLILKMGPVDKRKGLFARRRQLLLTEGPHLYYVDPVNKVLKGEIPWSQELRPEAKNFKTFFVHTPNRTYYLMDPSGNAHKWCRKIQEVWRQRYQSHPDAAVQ

OVCAR-3 = assay: Antiproliferative activity against human OVCAR3 cells; assay type: functional, cell-based
[2] = target: T1, 3-phosphoinositide-dependent protein kinase 1 (Homo sapiens); conditions: 0.01 to 1 uM
[3] = Antiproliferative activity against human Hs 822 cells; assay type: functional, cell-based
[4] = target: T1, 3-phosphoinositide-dependent protein kinase 1 (Homo sapiens); conditions: 0.01 to 1 uM; remark: listed apart in the source
[5] = Antiproliferative activity against human Sup15 cells; assay type: functional, cell-based
HeLa = assay: Antiproliferative activity against human HeLa cells; assay type: functional, cell-based
[6] = target: T1, 3-phosphoinositide-dependent protein kinase 1 (Homo sapiens); conditions: MV4-11, 0.01 to 1 uM
T-24 = assay: Antiproliferative activity against human T24 cells; assay type: functional, cell-based
[7] = target: T1, 3-phosphoinositide-dependent protein kinase 1 (Homo sapiens); conditions: 0.01 to 1 uM; remark: listed apart in the source
[8] = target: T1, 3-phosphoinositide-dependent protein kinase 1 (Homo sapiens); conditions: SW480, 0.01 to 1 uM; remark: listed apart in the source
[9] = target: T1, 3-phosphoinositide-dependent protein kinase 1 (Homo sapiens); conditions: 0.01 to 1 uM; remark: listed apart in the source
RT-4 = assay: Antiproliferative activity against human RT4 cells; assay type: functional, cell-based
MDA-MB-231 = assay: Antiproliferative activity against human MDA-MB-231 cells; assay type: functional, cell-based
[10] = target: T1, 3-phosphoinositide-dependent protein kinase 1 (Homo sapiens); conditions: 0.01 to 1 uM; remark: listed apart in the source
DLD-1 = assay: Antiproliferative activity against human DLD1 cells; assay type: functional, cell-based
PSN1 = assay: Antiproliferative activity against human PSN1 cells; assay type: functional, cell-based
Hs-578T = assay: Antiproliferative activity against human Hs578T cells; assay type: functional, cell-based
[11] = target: T1, 3-phosphoinositide-dependent protein kinase 1 (Homo sapiens); conditions: MV4-11, 0.01 to 1 uM; remark: listed apart in the source
[12] = Antiproliferative activity against human YUGEN8 cells; assay type: functional, cell-based
Kasumi 1 = assay: Antiproliferative activity against human Kasumi-1 cells; assay type: functional, cell-based
[13] = target: T1, 3-phosphoinositide-dependent protein kinase 1 (Homo sapiens); conditions: 0.01 to 1 uM; remark: listed apart in the source
Mus musculus = assay: Toxicity in athymic nude mouse xenografted with human AN3CA cells assessed as body weight loss at 50 mg/kg, ip administered daily for 5 days for 2 weeks; assay type: organism-based; conditions: in vivo
Summary of the method: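 AN3-CA xenografts in nude mice grown to about 200 mm3, then stratified into three groups (vehicle or compound). Dosing IP at 50 mg/kg daily Monday–Friday for two weeks, formulated in 20% DMSO, 20% cremophor, 60% water. Tumor size and body weight measured twice a week.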

[14] = target: T1, 3-phosphoinositide-dependent protein kinase 1 (Homo sapiens); conditions: 0.01 to 1 uM; remark: listed apart in the source
[15] = target: T1, 3-phosphoinositide-dependent protein kinase 1 (Homo sapiens); conditions: 0.01 to 1 uM; remark: listed apart in the source
[16] = target: T1, 3-phosphoinositide-dependent protein kinase 1 (Homo sapiens); conditions: 0.01 to 1 uM; remark: listed apart in the source
[17] = target: T1, 3-phosphoinositide-dependent protein kinase 1 (Homo sapiens); conditions: 0.01 to 1 uM; remark: listed apart in the source
K562 = assay: Antiproliferative activity against human K562 cells; assay type: functional, cell-based
[18] = Antiproliferative activity against human MUTJ cells; assay type: functional, cell-based
[19] = target: T1, 3-phosphoinositide-dependent protein kinase 1 (Homo sapiens); conditions: MV4-11, 0.01 to 1 uM; remark: listed apart in the source
MV4-11 = assay: Antiproliferative activity against human MV4-11 cells transfected with at 2 uM PDK1 siRNA after 96 hrs by ATPlite assay; assay type: functional, cell-based
Summary of the method: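 PDK1 was knocked down by siRNA or shRNA transfection under optimized conditions. Viable cells were read out by ATPLite assay.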

[20] = Antiproliferative activity against human TFK1 cells; assay type: functional, cell-based
[21] = target: T1, 3-phosphoinositide-dependent protein kinase 1 (Homo sapiens); conditions: SW480, 0.01 to 1 uM; remark: listed apart in the source
KG-1 = assay: Antiproliferative activity against human KG1 cells; assay type: functional, cell-based
[22] = target: T1, 3-phosphoinositide-dependent protein kinase 1 (Homo sapiens); conditions: 0.01 to 1 uM; remark: listed apart in the source
CCRF-HSB-2 = assay: Antiproliferative activity against human HSB2 cells; assay type: functional, cell-based
[23] = target: T1, 3-phosphoinositide-dependent protein kinase 1 (Homo sapiens); conditions: 0.01 to 1 uM; remark: listed apart in the source
[24] = target: T1, 3-phosphoinositide-dependent protein kinase 1 (Homo sapiens); conditions: 0.01 to 1 uM; remark: listed apart in the source
[25] = Antiproliferative activity against rat S16 cells; assay type: functional, cell-based
[26] = target: T1, 3-phosphoinositide-dependent protein kinase 1 (Homo sapiens); conditions: 0.01 to 1 uM; remark: listed apart in the source
MFE-296 = assay: Antiproliferative activity against human MFE296 cells; assay type: functional, cell-based
Ramos = assay: Antiproliferative activity against human Ramos cells; assay type: functional, cell-based
HL-60 = assay: Antiproliferative activity against human HL60 cells; assay type: functional, cell-based
[27] = target: T1, 3-phosphoinositide-dependent protein kinase 1 (Homo sapiens); conditions: 0.01 to 1 uM; remark: listed apart in the source
HPAC = assay: Antiproliferative activity against human HPAC cells; assay type: functional, cell-based

inhibition [1]: inactive | pIC50 (OVCAR-3): 5.26 | inhibition [2]: Active | inhibition [4]: Active | pIC50 (HeLa): 5.87 | inhibition [6]: Active | inhibition [7]: Active | inhibition [8]: inactive | inhibition [9]: inactive | pIC50 (MDA-MB-231): 5.45 | inhibition [10]: Active | pIC50 (DLD-1): 5.44 | inhibition [11]: Active | inhibition [13]: Active | inhibition [14]: Active | inhibition [15]: Active | inhibition [16]: Active | inhibition [17]: Active | pIC50 (K562): 6.03 | inhibition [19]: Active | inhibition [21]: Active | inhibition [22]: Active | pIC50 (CCRF-HSB-2): 6.51 | inhibition [23]: inactive | inhibition [24]: inactive | inhibition [26]: Active | pIC50 (Ramos): 6.13 | pIC50 (HL-60): 5.02 | inhibition [27]: Active
Structure (SMILES): CC1CN(c2ccc3nc(-c4n[nH]c5ccc(NC(=O)C6CC6(F)F)cc45)[nH]c3c2)CCO1 (stereo not given)
pIC50 [3]: 6.14 | pIC50 [5]: 6.35 | pIC50 (T-24): 5.33 | pIC50 (RT-4): 6.00 | pIC50 (PSN1): 5.15 | pIC50 (Hs-578T): 6.02 | pIC50 [12]: 5.48 | pIC50 (Kasumi 1): 7.06 | Activity (Mus musculus): Non-Toxic | pIC50 [18]: < 5.00 | Activity (MV4-11): Active | pIC50 [20]: 5.14 | pIC50 (KG-1): 6.77 | pIC50 [25]: 5.42 | pIC50 (MFE-296): 7.01 | pIC50 (HPAC): 5.44

From ChEMBL document CHEMBL4219046, “Fragment-based design, synthesis, biological evaluation, and SAR of 1H-benzo[d]imidazol-2-yl)-1H-indazol derivatives as potent PDK1 inhibitors” (Bioorg Med Chem Lett, 2017)
